Experimental data from different studies.
Lines come from different studies, so protocols differ.
CA9: Carbonic anhydrase 9 (CA9, Homo sapiens, UniProt Q16790)
PRSS1: Serine protease 1 (PRSS1, Bos taurus, UniProt P00760)
HDAC9: Histone deacetylase 9 (HDAC9, Homo sapiens, UniProt Q9UKV0)
PKN1: Serine/threonine-protein kinase N1 (PKN1, Homo sapiens, UniProt Q16512)
PDE4C: 3',5'-cyclic-AMP phosphodiesterase 4C (PDE4C, Homo sapiens, UniProt Q08493)

Compound	target	observed	mode	method	time	pH	IC50 [nM]
CC1Cc2c(-c3cn(C)nn3)cccc2N1Cc1ccoc1C(=O)Nc1ccc(S(N)(=O)=O)cc1 (stereo not drawn)	CA9	enzyme activity	inhibitor				11.2
COc1cc(/C=N/n2c(C)nc3ccc(Br)cc3c2=O)ccc1O	PRSS1	enzyme activity	inhibitor				46400
CCCC[C@H](NC(=O)C1CN(C)C1)c1ncc(-c2cc3ccccc3nc2OC)[nH]1	HDAC9	enzyme activity	inhibitor				> 30000
O=C(NS(=O)(=O)c1ccc(COc2ccccc2)cc1)c1cccc(-c2cc(Cl)cc(Cl)c2)c1	Induced myeloid leukemia cell differentiation protein Mcl-1 (MCL1, Homo sapiens, UniProt Q07820)	ligand displacement		FP			5100
CCOCc1nc(O)c(-c2nnc(Cc3ccc(Cl)cn3)o2)c(O)c1-c1c(OC)cccc1OC	Beta-1 adrenergic receptor (ADRB1, Homo sapiens, UniProt P08588)	ligand displacement		radioligand			> 30000
Cc1nc2ccc(Br)cc2c(=O)n1/N=C/c1ccc(C(=O)O)cc1	PRSS1	enzyme activity	inhibitor				213000
O=C1NC(=O)C(c2cnc3ccccn23)=C1c1cn2c3c(cc(F)cc13)CN(C(=O)N1CCCCC1)CC2	PKN1	enzyme activity	inhibitor				108
CC(OC(=O)C1CCCN(C(=O)c2ccc(Cl)cc2)C1)C(=O)Nc1ccc(S(N)(=O)=O)cc1 (stereo not drawn)	CA9	enzyme activity	inhibitor				42.7
COc1ccc(-c2nsc(NC(=O)[C@@H]3C[C@H]3C)c2C)cc1	Metabotropic glutamate receptor 4 (GRM4, Homo sapiens, UniProt Q14833)	calcium signal	antagonist				> 12500
CC(C)c1nc(CN(C)C(=O)N[C@@H](CCN2CCOCC2)C(=O)N[C@H](CC[C@H](Cc2ccccc2)NC(=O)OCc2cncs2)Cc2ccccc2)cs1	Solute carrier family 22 member 7 (SLC22A7, Homo sapiens, UniProt Q9Y694)	transporter uptake	inhibitor				> 100000
CC1Cc2cc(-c3cn(C)nn3)ccc2N1Cc1ccoc1C(=O)Nc1ccc(S(N)(=O)=O)cc1 (stereo not drawn)	CA9	enzyme activity	inhibitor				132
COc1cc2c(c(OC)c1OC)-c1c(cc3c(c1OC)OCO3)C[C@H](C)[C@](C)(O)[C@H]2OC(=O)c1ccccc1	Cytochrome P450 3A5 (CYP3A5, Homo sapiens, UniProt P20815)	enzyme activity	inhibitor		15 min	pH 7.4	370
Cc1c[nH]c2nc(Nc3ccc(N4CCN(C)CC4)c(F)c3)nc(-c3cccc(CC#N)c3)c12	PKN1	enzyme activity	inhibitor				187
Cc1cc(C(=O)N2CCN(Cc3nc(-c4ccc(Cl)cc4)no3)CC2)ccc1S(N)(=O)=O	CA9	enzyme activity	inhibitor				81
COc1cc(NCC(=O)Nn2c(C)nc3ccc(Cl)cc3c2=O)cc(OC)c1OC	PRSS1	enzyme activity	inhibitor				54300
COc1ccc(S(=O)(=O)N2Cc3cc(O)c(O)cc3CC2C(=O)NO)cc1 (stereo not drawn)	Matrix metalloproteinase-9 (MMP9, Homo sapiens, UniProt P14780)	enzyme activity	inhibitor				> 1000
COc1ccc(C2=NN(C3CCCCCC3)C(=O)[C@@H]3CC=CC[C@H]23)cc1-c1ccc(C(=O)NCC(N)=O)cc1 (relative stereo)	PDE4C	enzyme activity	inhibitor				1000
O=C(c1ccc(Nc2nccc(-c3cc4ccccc4s3)n2)cc1)N1CCC(N2CCCC2)CC1	PKN1	enzyme activity	inhibitor				49
CC[C@@H](C(=O)Nc1ccc(C(N)=O)c(F)c1)n1cc(OC)c(-c2cc(Cl)ccc2-n2cc(C(F)(F)F)nn2)cc1=O	Urokinase-type plasminogen activator (PLAU, Homo sapiens, UniProt P00749)	enzyme activity	inhibitor				> 10000
Nc1ccc(-c2ccncc2)cc1NC(=O)N1CCCC1	HDAC9	enzyme activity	inhibitor				> 33300

Compound	target	observed	mode	method	time	pH	IC50 [nM]
NS(=O)(=O)c1ccc(NC(=O)COC(=O)C(=Cc2cccs2)c2cccs2)cc1	CA9	enzyme activity	inhibitor				322
CN1CCN(c2ccc(Nc3ncc4cc(C#N)c(=O)n(C5CCCC5)c4n3)cc2)CC1	PKN1	enzyme activity	inhibitor				7050
COCCOc1ccc2c(c1)ncn2-c1ccc2cccc(N3CCC(N)CC3)c2n1	PKN1	enzyme activity	inhibitor				36
CN(C)Cc1ccc(N2CCN(C(=O)c3ccc(Cl)c(S(N)(=O)=O)c3)CC2)nc1	CA9	enzyme activity	inhibitor				5700
CC(C)C[C@H](NC(=O)[C@H]1O[C@@H]1C(=O)O)C(=O)NCCCCN=C(N)N	Cathepsin L2 (CTSV, Homo sapiens, UniProt O60911)	enzyme activity	inhibitor				5.41
CCNC(=O)[C@H](CCCNC(=N)CCl)NC(=O)c1ccccc1	Protein-arginine deiminase type-4 (PADI4, Homo sapiens, UniProt Q9UM07)	enzyme activity	inhibitor				4100
Cc1ccc(C(=O)NCCC(=O)NCc2cc(S(N)(=O)=O)ccc2F)c(O)c1	CA9	enzyme activity	inhibitor				1660
O=C(Nc1ccncc1)c1cc2ccccc2o1	Amine oxidase [flavin-containing] B (MAOB, Homo sapiens, UniProt P27338)	enzyme activity	inhibitor	fluorescence			6900
N#C/C(=C\c1ccc(-c2cc(Cl)ccc2Cl)o1)C(=O)Nc1cccc2ncccc12	NAD-dependent protein deacylase sirtuin-5, mitochondrial (SIRT5, Homo sapiens, UniProt Q9NXA8)	enzyme activity	inhibitor	HPLC			> 100000
O=c1c(O)c(-c2ccc(O)c(O)c2)oc2cc(O)cc(O)c12	Sulfotransferase 1A1 (SULT1A1, Homo sapiens, UniProt P50225, R213H)	enzyme activity	inhibitor				232
CC1(COc2ccc3c(c2)ncn3-c2ccc3cccc(N4CCC(N)CC4)c3n2)COC1	PKN1	enzyme activity	inhibitor				22
COc1ccc([C@@H]2CN(C(=O)[C@@H](O)CO)C[C@@]2(C)[C@@H](C)O)cc1OC1CN(c2ccc(C)cn2)C1	PDE4C	enzyme activity	inhibitor				2.4
CC(C)c1cc(CNc2nc(Nc3cc(C4CC4)[nH]n3)cc(N3CCN(C)CC3)n2)on1	PKN1	enzyme activity	inhibitor				20
NS(=O)(=O)c1ccc(NC2=NC(=O)/C(=C\c3ccc(C(=O)O)cc3)S2)cc1	CA9	enzyme activity	inhibitor				122
CN1CCC(Nc2nc(Nc3ccc(Oc4ccccc4)cc3)c3c(=O)[nH]cc(Br)c3n2)CC1	PKN1	enzyme activity	inhibitor				101
CCc1ccc(/C=N/n2c(C)nc3ccc(C)cc3c2=O)s1	PRSS1	enzyme activity	inhibitor				224000
Cc1cc(Nc2cc(CN3CCOCC3)c3nc(C)c(Cc4ccc(Cl)cc4F)n3n2)n[nH]1	PKN1	enzyme activity	inhibitor				4070
Cc1nc2ccc(Cl)cc2c(=O)n1NC(=O)CCl	PRSS1	enzyme activity	inhibitor				97900
COC(=O)C1CCCCN1C(=O)c1cccc(NC(=O)CSc2ccc(S(N)(=O)=O)cc2)c1 (stereo not drawn)	CA9	enzyme activity	inhibitor				91
